The values below come from ChEMBL document CHEMBL1145928, “Guanidino N-substituted and N,N-disubstituted derivatives of the kappa-opioid antagonist GNTI” (J Med Chem, 2003).

Assay [1] concerns the target T1, Mu-type opioid receptor (Homo sapiens, UniProt P35372). Kind of assay: Binding affinity against cloned human Opioid receptor mu 1 transfected into chinese hamster ovary cells using [3H]DAMGO as radioligand. In kind it is cell-based. In short, it runs like this:
(§1)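 Competition binding in CHO cells transfected with cloned human opioid receptors, using [3H]DAMGO (μ), [3H]Cl-DPDPE (δ) and [3H]U69,593 (κ) as displaced radioligands. Hill slopes were examined. Data are averages of two experiments, each run in triplicate.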

In assay [2] the target is T2, Opioid receptors; delta & kappa (Homo sapiens) (UniProt P41145+P41143). Kind of assay: Ratio of (Ke) delta-opioid receptor to that of (Ke) kappa-opioid receptor. In kind it is protein assay. An outline of the steps: (§2)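 Selectivity ratios taken from [35S]GTPγS antagonist values in CHO membranes expressing cloned human receptors (μ with DAMGO, δ with Cl-DPDPE, κ with U69,593), as μ/κ and δ/κ. Values are means of five or six experiments.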
T2 sequence (P41143 whole entry, looked up): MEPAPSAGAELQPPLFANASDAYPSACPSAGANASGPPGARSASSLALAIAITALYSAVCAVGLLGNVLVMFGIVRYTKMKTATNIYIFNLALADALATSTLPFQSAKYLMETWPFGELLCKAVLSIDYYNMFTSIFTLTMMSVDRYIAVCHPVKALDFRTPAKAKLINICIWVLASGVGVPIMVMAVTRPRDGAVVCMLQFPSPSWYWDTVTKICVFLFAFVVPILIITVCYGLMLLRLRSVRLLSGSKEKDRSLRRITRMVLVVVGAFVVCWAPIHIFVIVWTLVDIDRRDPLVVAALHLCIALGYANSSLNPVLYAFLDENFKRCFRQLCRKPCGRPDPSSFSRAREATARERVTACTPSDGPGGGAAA
T2 sequence (P41145 whole entry, looked up): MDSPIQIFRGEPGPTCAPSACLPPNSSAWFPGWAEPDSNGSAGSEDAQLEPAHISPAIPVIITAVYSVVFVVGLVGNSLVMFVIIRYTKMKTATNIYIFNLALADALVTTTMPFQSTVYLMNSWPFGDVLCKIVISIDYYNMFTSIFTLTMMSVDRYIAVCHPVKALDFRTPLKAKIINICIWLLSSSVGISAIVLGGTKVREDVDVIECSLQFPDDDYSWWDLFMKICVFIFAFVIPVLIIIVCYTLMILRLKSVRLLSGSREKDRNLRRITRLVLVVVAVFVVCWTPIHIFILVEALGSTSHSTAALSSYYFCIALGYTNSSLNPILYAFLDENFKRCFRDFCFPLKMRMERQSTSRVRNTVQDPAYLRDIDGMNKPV

Assay [3] has as its target T2, Opioid receptors; delta & kappa (Homo sapiens). Kind of assay: Ratio of (Ki) delta-opioid receptor to that of (Ki) kappa-opioid receptor. In kind it is protein assay. An outline of the steps: (§3)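 Ki ratios μ/κ and δ/κ from competition binding in CHO cells with cloned human receptors, displacing [3H]DAMGO, [3H]Cl-DPDPE or [3H]U69,593. Data are averages of two experiments, each run in triplicate.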

Assay [4] deals with T3, Delta-type opioid receptor (Homo sapiens, UniProt P41143). Put plainly: Antagonistic activity against cloned human Opioid receptor delta 1 using DPDPE as ligand in [35S]GTP-gamma-S, assay. In kind it is functional.
T3 sequence (P41143 whole entry): as the sequence (P41143 whole entry, looked up) above
Assay [5] has as its target T4, Opioid receptors; mu & kappa (Homo sapiens) (UniProt P41145+P35372). Put plainly: Ratio of (Ki) mu-opioid receptor to that of (Ki) kappa-opioid receptor. In kind it is protein assay. In short, it runs like this: as §3
Assay [6] deals with T1, Mu-type opioid receptor. Kind of assay: Antagonistic activity against cloned human Opioid receptor mu 1 using DAMGO as ligand in [35S]GTP-gamma-S, assay. In kind it is functional. (In general: Binding of GTPγS marks nucleotide exchange on a G protein.)
Assay [7] concerns the target T5, Kappa-type opioid receptor (Homo sapiens, UniProt P41145). Kind of assay: Binding affinity against cloned human Opioid receptor kappa 1 transfected into chinese hamster ovary cells using [3H]U-69593 as radioligand. In kind it is cell-based. An outline of the steps:
as §1

Assay [8] addresses T3, Delta-type opioid receptor. Kind of assay: Binding affinity against cloned human Opioid receptor delta 1 transfected into chinese hamster ovary cells using [3H]Cl-DPDPE as radioligand. In kind it is cell-based. An outline of the steps: as §1
Assay [9] deals with T4, Opioid receptors; mu & kappa (Homo sapiens). Kind of assay: Ratio of (Ke) mu-opioid receptor to that of (Ke) kappa-opioid receptor. In kind it is protein assay. An outline of the steps:
as §2

Assay [10] addresses T5, Kappa-type opioid receptor. Kind of assay: Antagonistic activity against cloned human Opioid receptor kappa 1 using U69,593 as ligand in [35S]GTP-gamma-S, assay. In kind it is functional.

T1 sequence (P35372 whole entry): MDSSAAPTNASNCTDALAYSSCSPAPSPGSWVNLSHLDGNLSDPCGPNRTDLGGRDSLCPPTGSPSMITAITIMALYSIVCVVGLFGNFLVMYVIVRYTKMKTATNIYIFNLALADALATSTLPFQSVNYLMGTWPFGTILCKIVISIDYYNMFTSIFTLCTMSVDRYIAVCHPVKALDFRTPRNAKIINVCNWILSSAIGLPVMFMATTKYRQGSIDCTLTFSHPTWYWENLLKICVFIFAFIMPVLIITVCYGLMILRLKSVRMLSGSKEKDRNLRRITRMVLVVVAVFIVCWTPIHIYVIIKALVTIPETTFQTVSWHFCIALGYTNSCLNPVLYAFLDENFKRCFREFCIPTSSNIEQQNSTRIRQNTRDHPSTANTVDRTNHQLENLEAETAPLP
T4 sequence (P35372 whole entry, looked up): as the sequence (P35372 whole entry) above
T4 sequence (P41145 whole entry, looked up): as the sequence (P41145 whole entry, looked up) above
T5 sequence (P41145 whole entry): as the sequence (P41145 whole entry, looked up) above

For the compound `Oc1ccc2c3c1O[C@H]1c4[nH]c5ccc(N/C(=N/CC6CC6)NCc6ccccc6)cc5c4C[C@@]4(O)[C@@H](C2)N(CC2CC2)CC[C@]314`, the Ki – broadly, the dissociation constant of the complex between target and ligand, obtained from inhibition or displacement – on Mu-type opioid receptor [1] was found to be 17.7 nM; in [7] it was 3.91 nM; in [8] it was 18.1 nM. Further, the Ratio in assay [2] was determined as 19; in assay [3], 5; in assay [5], 4.5; in [9], 16. In addition, the Ke in assay [4] stood at 3.28 nM; on Mu-type opioid receptor [6], 2.75 nM; in assay [10], 0.17 nM.
Take `N/C(=N/Cc1cccc(O)c1)Nc1ccc2[nH]c3c(c2c1)C[C@@]1(O)[C@H]2Cc4ccc(O)c5c4[C@@]1(CCN2CC1CC1)[C@H]3O5`: the Ki at Mu-type opioid receptor [1] amounted to 14.2 nM; in assay [7], 2.74 nM; in assay [8], 17.6 nM. Also, the Ratio came out at 33 in assay [2], 6 in assay [3], 5 in assay [5] and 33 in assay [9]. For the same compound, the Ke turned out to be 4.35 nM in assay [4], 4.28 nM at Mu-type opioid receptor [6] and 0.13 nM in [10].
As for `N/C(=N/Cc1ccc(N)cc1)Nc1ccc2[nH]c3c(c2c1)C[C@@]1(O)[C@H]2Cc4ccc(O)c5c4[C@@]1(CCN2CC1CC1)[C@H]3O5`, the inhibitory constant (Ki) on Mu-type opioid receptor [1] is 7.89 nM; in assay [7], 0.63 nM; in [8], 23.9 nM. The Ratio in [2] amounted to 120; in assay [3], 68; in [5] it was 13; in assay [9], 14. Also, the Ke in assay [4] worked out at 10.8 nM; at Mu-type opioid receptor [6], 1.22 nM; in assay [10], 0.09 nM.
Take `CCCN/C(=N\CC1CC1)Nc1ccc2[nH]c3c(c2c1)C[C@@]1(O)[C@H]2Cc4ccc(O)c5c4[C@@]1(CCN2CC1CC1)[C@H]3O5`: the Ki on Mu-type opioid receptor [1] is 22.4 nM; in [7], 2.38 nM; in assay [8] it was 15.5 nM. Besides, the Ratio stood at 79 in assay [2], 6.5 in [3], 9 in assay [5] and 41 in assay [9]. Further, the Ke is 6.31 nM in assay [4], 3.26 nM at Mu-type opioid receptor [6] and 0.08 nM in [10].
For the compound `N/C(=N/Cc1ccc(Cl)cc1)Nc1ccc2[nH]c3c(c2c1)C[C@@]1(O)[C@H]2Cc4ccc(O)c5c4[C@@]1(CCN2CC1CC1)[C@H]3O5`, the Ki on Mu-type opioid receptor [1] came out at 29.8 nM; in assay [7], 0.66 nM; in assay [8] it was 85 nM. The Ratio in assay [2] was 55; in assay [3], 129; in [5] it was 45; in assay [9], 37. In addition, the values for the Ke (in [4]; at Mu-type opioid receptor [6]; in [10]) were 7.67 nM, 5.24 nM and 0.14 nM, respectively.
As for `CCCC/N=C(\NCCCC)Nc1ccc2[nH]c3c(c2c1)C[C@@]1(O)[C@H]2Cc4ccc(O)c5c4[C@@]1(CCN2CC1CC1)[C@H]3O5`, the Ki on Mu-type opioid receptor [1] was found to be 18.3 nM; in assay [7] it was 6.96 nM; in assay [8], 15 nM. Also, the Ratio was 12 in [2], 2 in assay [3], 3 in assay [5] and 13 in [9]. Also, the Ke in [4] was determined as 5.24 nM; on Mu-type opioid receptor [6], 5.66 nM; in [10] it was 0.44 nM.
For the compound `N/C(=N\CCc1ccc2[nH]c3c(c2c1)C[C@@]1(O)[C@H]2Cc4ccc(O)c5c4[C@@]1(CCN2CC1CC1)[C@H]3O5)NCc1ccc(Cl)cc1`, the Ki at Mu-type opioid receptor [1] is 7.74 nM; in [7], 2.41 nM; in assay [8], 19.2 nM. For the same compound, the Ratio came out at 6 in assay [2], 8 in assay [3], 3 in assay [5] and 11 in [9]. Besides, the Ke in [4] is 1.48 nM; on Mu-type opioid receptor [6] it was 2.61 nM; in [10], 0.23 nM.
For the compound `N/C(=N/Cc1ccccc1)Nc1ccc2[nH]c3c(c2c1)C[C@@]1(O)[C@H]2Cc4ccc(O)c5c4[C@@]1(CCN2CC1CC1)[C@H]3O5`, the Ki stood at 10.5 nM at Mu-type opioid receptor [1], 0.86 nM in assay [7] and 26.8 nM in assay [8]. Besides, the Ratio in [2] came out at 68; in assay [3], 31; in assay [5] it was 12; in [9] it was 24. Also, the Ke in assay [4] came to 4.09 nM; on Mu-type opioid receptor [6], 1.41 nM; in assay [10], 0.06 nM.
Regarding `N/C(=N\CCc1ccc2[nH]c3c(c2c1)C[C@@]1(O)[C@H]2Cc4ccc(O)c5c4[C@@]1(CCN2CC1CC1)[C@H]3O5)NCc1ccc(N)cc1`, the inhibition constant (Ki) on Mu-type opioid receptor [1] turned out to be 7.78 nM; in [7] it was 0.95 nM; in assay [8] it was 5.05 nM. In addition, the Ratio in assay [2] is 4; in [3], 5; in assay [5], 8; in assay [9], 6. The values for the Ke (in assay [4]; on Mu-type opioid receptor [6]; in [10]) were 0.95 nM, 1.57 nM and 0.25 nM, respectively.
As for `N/C(=N\CCc1ccc2[nH]c3c(c2c1)C[C@@]1(O)[C@H]2Cc4ccc(O)c5c4[C@@]1(CCN2CC1CC1)[C@H]3O5)NCc1ccccc1`, the Ki is 3.54 nM at Mu-type opioid receptor [1], 1.42 nM in [7] and 7.24 nM in [8]. Also, the Ratio in assay [2] was 10; in [3] it was 5; in [5] it was 2; in [9], 23. For the same compound, the Ke was 1.36 nM in assay [4], 2.94 nM at Mu-type opioid receptor [6] and 0.13 nM in [10].
With `N=C(N)NCc1ccc2[nH]c3c(c2c1)C[C@@]1(O)[C@H]2Cc4ccc(O)c5c4[C@@]1(CCN2CC1CC1)[C@H]3O5`, the Ki was found to be 36.9 nM on Mu-type opioid receptor [1], 0.18 nM in assay [7] and 70 nM in assay [8]. The Ratio is 389 in assay [2], 389 in assay [3], 205 in assay [5] and 81 in assay [9]. Further, the Ke in assay [4] was found to be 15.5 nM; on Mu-type opioid receptor [6], 3.23 nM; in assay [10], 0.04 nM.
As to `N/C(=N/Cc1ccc(O)cc1)Nc1ccc2[nH]c3c(c2c1)C[C@@]1(O)[C@H]2Cc4ccc(O)c5c4[C@@]1(CCN2CC1CC1)[C@H]3O5`, the Ki on Mu-type opioid receptor [1] was determined as 14.7 nM; in [7], 3.26 nM; in [8], 41.9 nM. The Ratio worked out at 183 in assay [2], 13 in assay [3], 4.5 in assay [5] and 127 in [9]. Also, the Ke in assay [4] amounted to 18.3 nM; at Mu-type opioid receptor [6], 12.7 nM; in assay [10], 0.1 nM.
Regarding `N/C(=N\CCc1ccc2[nH]c3c(c2c1)C[C@@]1(O)[C@H]2Cc4ccc(O)c5c4[C@@]1(CCN2CC1CC1)[C@H]3O5)NCc1ccc([N+](=O)[O-])cc1`, the Ki is 9.21 nM at Mu-type opioid receptor [1], 2.14 nM in assay [7] and 11.7 nM in assay [8]. Moreover, the Ratio in assay [2] worked out at 8; in assay [3] it was 5; in assay [5] it was 4; in assay [9], 13. The Ke is 1.34 nM in assay [4], 2.2 nM at Mu-type opioid receptor [6] and 0.17 nM in assay [10].
For the compound `N=C(N)NCCc1ccc2[nH]c3c(c2c1)C[C@@]1(O)[C@H]2Cc4ccc(O)c5c4[C@@]1(CCN2CC1CC1)[C@H]3O5`, the Ki is 5.69 nM at Mu-type opioid receptor [1], 0.49 nM in assay [7] and 4.93 nM in assay [8]. Further, the Ratio in assay [2] turned out to be 2; in [3], 10; in assay [5], 12; in assay [9], 3. Also, the Ke amounted to 0.88 nM in assay [4], 1.25 nM at Mu-type opioid receptor [6] and 0.4 nM in [10].
In the case of `CCC/N=C(\NCCC)Nc1ccc2[nH]c3c(c2c1)C[C@@]1(O)[C@H]2Cc4ccc(O)c5c4[C@@]1(CCN2CC1CC1)[C@H]3O5`, the Ki is 9.83 nM at Mu-type opioid receptor [1], 2.72 nM in [7] and 8.52 nM in [8]. Further, the Ratio in assay [2] was 9; in assay [3], 3; in assay [5] it was 4; in assay [9], 18. Moreover, the Ke in [4] came out at 2.43 nM; on Mu-type opioid receptor [6], 4.59 nM; in [10], 0.26 nM.
For the compound `CCCC/N=C(\NCCCC)NCCc1ccc2[nH]c3c(c2c1)C[C@@]1(O)[C@H]2Cc4ccc(O)c5c4[C@@]1(CCN2CC1CC1)[C@H]3O5`, the Ki at Mu-type opioid receptor [1] is 7.89 nM; in assay [7], 4.8 nM; in assay [8], 6.73 nM. The Ratio amounted to 3 in assay [2], 1.5 in [3], 1.5 in [5] and 12 in assay [9]. The Ke in [4] is 1.05 nM; on Mu-type opioid receptor [6], 4.62 nM; in assay [10] it was 0.39 nM.
Regarding `N/C(=N/Cc1ccc([N+](=O)[O-])cc1)Nc1ccc2[nH]c3c(c2c1)C[C@@]1(O)[C@H]2Cc4ccc(O)c5c4[C@@]1(CCN2CC1CC1)[C@H]3O5`, the values for the Ki (at Mu-type opioid receptor [1]; in assay [7]; in assay [8]) were 26.3 nM, 1.61 nM and 95.8 nM, respectively. Moreover, the Ratio amounted to 93 in [2], 60 in assay [3], 16 in assay [5] and 21 in assay [9]. In addition, the Ke was 16.7 nM in assay [4], 3.71 nM at Mu-type opioid receptor [6] and 0.18 nM in assay [10].
